This note sets out measurements from ChEMBL document CHEMBL1128172, “Structure-activity relationships of cyclic pentapeptide endothelin A receptor antagonists” (J Med Chem, 1995).

The structures appear in SMILES notation. In brackets after ≈: the same amount, converted by molar mass. Where a SMILES comes first, the peptide text is derived from it.

In data set [1] the target is T1, Endothelin receptor type B (Sus scrofa, UniProt P35463).
T1 sequence (P35463 whole entry): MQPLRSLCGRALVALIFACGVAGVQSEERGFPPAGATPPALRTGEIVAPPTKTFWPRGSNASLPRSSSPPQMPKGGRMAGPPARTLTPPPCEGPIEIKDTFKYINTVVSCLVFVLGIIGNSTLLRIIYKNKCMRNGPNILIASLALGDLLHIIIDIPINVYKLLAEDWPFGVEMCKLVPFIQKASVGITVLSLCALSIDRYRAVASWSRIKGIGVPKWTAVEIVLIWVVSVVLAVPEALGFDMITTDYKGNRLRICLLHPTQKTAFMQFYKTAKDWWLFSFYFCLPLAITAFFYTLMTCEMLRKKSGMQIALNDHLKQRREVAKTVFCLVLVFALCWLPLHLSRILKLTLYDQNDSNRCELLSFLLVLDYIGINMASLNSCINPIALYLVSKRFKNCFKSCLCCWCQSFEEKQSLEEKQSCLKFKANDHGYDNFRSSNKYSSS
Nature of the data set: Inhibitory effect against porcine Endothelin B receptor.

Data set [2] addresses T2, Endothelin-1 receptor (Homo sapiens, UniProt P25101).
T2 sequence (P25101 whole entry): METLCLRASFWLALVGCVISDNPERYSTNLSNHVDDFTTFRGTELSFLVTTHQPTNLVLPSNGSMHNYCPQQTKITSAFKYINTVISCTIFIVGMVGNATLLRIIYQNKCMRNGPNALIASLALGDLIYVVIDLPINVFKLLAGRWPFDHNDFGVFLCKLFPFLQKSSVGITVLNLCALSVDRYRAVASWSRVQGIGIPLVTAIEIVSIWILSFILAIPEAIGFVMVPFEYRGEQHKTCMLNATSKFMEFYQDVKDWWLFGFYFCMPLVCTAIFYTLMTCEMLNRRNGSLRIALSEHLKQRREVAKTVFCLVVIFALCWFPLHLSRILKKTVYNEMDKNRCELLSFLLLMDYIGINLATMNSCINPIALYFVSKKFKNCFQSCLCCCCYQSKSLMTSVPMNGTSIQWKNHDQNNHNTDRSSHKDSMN
Nature of the data set: Inhibitory effect against Human Endothelin A receptor. In short, it runs like this: (§1)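 Competition binding of 12 pM [125I]ET-1 to membranes from human neuroblastoma SK-N-MC cells (ETA) or Girardi heart cells (ETB), with increasing test compound, in 50 mM Tris/HCl pH 7.4 with protease inhibitors, 1 mM EDTA and 0.3% BSA. Incubated 4 h at 25 °C, filtered, washed, gamma-counted. Nonspecific binding defined with 0.2 μM ET-1. Values are the average of two independent experiments.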

Data set [3] concerns the target T3, Endothelin-1 receptor (Sus scrofa, UniProt Q29010).
T3 sequence (Q29010 whole entry): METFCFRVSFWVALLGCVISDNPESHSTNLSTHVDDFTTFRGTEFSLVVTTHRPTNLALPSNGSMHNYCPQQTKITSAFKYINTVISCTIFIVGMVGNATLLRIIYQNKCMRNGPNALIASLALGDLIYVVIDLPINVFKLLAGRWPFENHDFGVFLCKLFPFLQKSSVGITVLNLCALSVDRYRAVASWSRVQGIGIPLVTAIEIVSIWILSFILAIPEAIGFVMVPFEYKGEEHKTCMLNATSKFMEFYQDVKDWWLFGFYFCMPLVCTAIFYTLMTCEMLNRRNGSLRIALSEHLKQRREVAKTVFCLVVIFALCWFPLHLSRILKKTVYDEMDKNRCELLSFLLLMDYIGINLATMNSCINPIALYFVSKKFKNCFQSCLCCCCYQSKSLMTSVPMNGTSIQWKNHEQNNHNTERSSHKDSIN
Kind of data set: The compound was tested for binding inhibitory activity against Endothelin A receptor from porcine aortic smooth muscle membranes.

For data set [4], the target named is T4, Endothelin receptor type B (Homo sapiens, UniProt P24530).
T4 sequence (P24530 whole entry): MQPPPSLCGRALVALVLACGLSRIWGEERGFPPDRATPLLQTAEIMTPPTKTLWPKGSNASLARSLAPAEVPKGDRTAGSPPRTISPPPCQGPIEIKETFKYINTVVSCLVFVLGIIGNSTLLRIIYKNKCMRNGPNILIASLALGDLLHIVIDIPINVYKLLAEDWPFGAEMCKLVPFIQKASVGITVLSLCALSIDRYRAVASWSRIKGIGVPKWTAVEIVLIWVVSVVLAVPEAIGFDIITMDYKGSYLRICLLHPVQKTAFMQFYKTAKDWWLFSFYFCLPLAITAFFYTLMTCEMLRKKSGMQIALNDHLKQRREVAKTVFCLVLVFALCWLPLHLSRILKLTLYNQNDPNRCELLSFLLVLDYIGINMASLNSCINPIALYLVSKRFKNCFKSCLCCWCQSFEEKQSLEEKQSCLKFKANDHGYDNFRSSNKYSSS
Kind of data set: Inhibitory effect against Human Endothelin B receptor.

Data set [5] in a line: Solubility in saline. In kind it is physicochemical. Conditions: saline; read-out: S. A digest of the protocol:
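Measured on the sodium salts, dissolved in saline.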

For data set [6], the target named is T3, Endothelin-1 receptor. Kind of data set: Inhibitory effect against porcine Endothelin A receptor. In short, it runs like this: (§2)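 [125I]ET-1 displacement from porcine aortic smooth muscle membranes, which are rich in ETA receptors. The IC50 is taken at the high-affinity sites and averaged over more than three independent experiments. The protocol follows an earlier report.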

For another data set, the species on record is Sus scrofa. Nature of the data set: Anti vasoconstriction activity was evaluated in isolated porcine coronary arteries. Conditions: read-out: pA2 (converted). In kind it is functional.
Data set [7] addresses T3, Endothelin-1 receptor. Nature of the data set: Inhibitory effect against porcine ET-A receptor. In short, it runs like this:
as §2

The target of data set [8] is T2, Endothelin-1 receptor. Kind of data set: Inhibitory effect against Human ET-A receptor. A digest of the protocol: as §1

Broadly, the IC50 is the point on the concentration scale where inhibition reaches its midpoint. As for `CC[C@H](C)[C@H]1NC(=O)[C@H](C)NC(=O)[C@@H](CCC(=O)O)NC(=O)[C@@H](Cc2c[nH]c3ccccc23)NC(=O)[C@H](CC(C)C)NC1=O` (HELM PEPTIDE1{A.[CC[C@H](C)[C@@H](N[*:1])C(=O)[*:2]].L.[dW].[dE]}$PEPTIDE1,PEPTIDE1,1:R1-5:R2$$$V2.0), the IC50 is greater than 100000 nM in data set [1], 590 nM against Endothelin-1 receptor [2], greater than 100000 nM in [4] and 1400 nM against Endothelin-1 receptor [6]. Also, the IC50 max at Endothelin-1 receptor [3] amounted to 1400 nM. Further, the solubility in [5] was 210 µg/mL (≈ 0.343 mM).

Regarding `CC(C)C[C@@H]1NC(=O)[C@@H](C2CCCC2)NC(=O)[C@@H]2CCCN2C(=O)[C@@H](CC(=O)O)NC(=O)[C@@H](Cc2c[nH]c3ccccc23)NC1=O` (single isomer, unassigned), the IC50 in data set [1] was determined as 4800 nM; in [4], 21000 nM; against Endothelin-1 receptor [7], 4 nM; against Endothelin-1 receptor [8], 3.4 nM. The Kb in the data set listed under Sus scrofa is 31.6 nM. Also, the IC50 max at Endothelin-1 receptor [3] came to 4 nM. The solubility in [5] is greater than 100000 µg/mL.

`CC(C)C[C@@H]1NC(=O)[C@@H](C(C)C)NC(=O)[C@@H]2CCCN2C(=O)[C@@H](CS(=O)(=O)O)NC(=O)[C@@H](Cc2c[nH]c3ccccc23)NC1=O` (single isomer, unassigned): the IC50 in [1] is 30000 nM; on Endothelin-1 receptor [2], 30 nM; in [4], greater than 100000 nM; against Endothelin-1 receptor [6], 21 nM. For the same compound, the Kb in the data set listed under Sus scrofa was 39.8 nM. The same compound yielded an IC50 max on Endothelin-1 receptor [3] of 21 nM. Also, the solubility in [5] is greater than 10000 µg/mL.

For `CC(C)C[C@@H]1NC(=O)[C@@H](c2cccs2)NC(=O)[C@@H]2CCCN2C(=O)[C@@H](CC(=O)O)NC(=O)[C@@H](Cc2c[nH]c3ccccc23)NC1=O` (single isomer, unassigned), the IC50 was determined as 19000 nM in [1], 55000 nM in data set [4], 3 nM against Endothelin-1 receptor [7] and 1.2 nM on Endothelin-1 receptor [8]. Further, the Kb in the data set listed under Sus scrofa was 7.94 nM. In addition, the IC50 max at Endothelin-1 receptor [3] is 3 nM. Further, in [5], the solubility worked out at 4000 µg/mL (≈ 6.15 mM).
